Calls of active or inactive are those of the source.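 Rule for the calls: active = compounds lowering cell ATP signal whose fitted half-maximal concentration is at most ten times the top tested dose; inconclusive = flat curve losing 30 to 70 percent, or poor fit; inactive = the rest.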
Tested on: not listed separately
Experiment: HeLa cell cytotoxicity, dose response, cytotoxicity control, CellTiter-Glo, 24 h, dry powder (AID 588365)
Settings: HeLa viability, CellTiter-Glo ATP luminescence, 24 h; at 35 µM (top of the series)
Outline: (§1)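 Assay system: human HeLa cell line, viability by cellular ATP; buffer or medium: phenol-red-free DMEM, 10% FBS; dosing: compound concentration series, added one day after seeding; times: 24 h compound exposure, 37 °C, then 10 min reagent, RT; technique: CellTiter-Glo ATP luminescence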

**Q.** Which activity change, negative = cytotoxicity does the source give for `O=C1/C(=C/c2ccco2)Oc2c1ccc(O)c2CN1CCCCC1` here?
**A.** 4.06% (inactive)

**Q.** For `Clc1ccc(-c2nnc3sc(-c4ccc(Br)o4)nn23)cc1`, which activity change, negative = cytotoxicity is on record?
**A.** -0.723% (inactive)

**Q.** With `O=C(O)CC(C(=O)O)N1C(=O)/C(=C/C=C/c2ccco2)SC1=S` (stereo unspecified) as the compound, how does the activity change, negative = cytotoxicity read?
**A.** 4.8% (inactive)

**Q.** For `CN(C)S(=O)(=O)c1cc(C(=O)NC2CCSc3ccccc32)ccc1Cl` (stereo unspecified), which activity change, negative = cytotoxicity is on record?
**A.** -9.03% (inactive)

**Q.** With `O=C(O)CCCCCn1c(SCC(=O)c2ccc(O)c(O)c2)nc2ccsc2c1=O` as the compound, how does the activity change, negative = cytotoxicity read?
**A.** -3.5% (inactive)

**Q.** Which activity change, negative = cytotoxicity does the source give for `CC1(C)[C@@H](O[C@H]2O[C@H](C(=O)O)[C@@H](O)[C@H](O)[C@H]2O[C@@H]2O[C@H](C(=O)O)[C@@H](O)[C@H](O)[C@H]2O)CC[C@]2(C)[C@H]3C(=O)C=C4[C@@H]5C[C@@](C)(C(=O)O)CC[C@]5(C)CC[C@@]4(C)[C@]3(C)CC[C@@H]12` here?
**A.** -1.78% (inactive)

**Q.** For `COC(=O)c1ccccc1NC(=O)CCS(=O)(=O)c1ccc(Br)cc1`, which activity change, negative = cytotoxicity is on record?
**A.** -2.03% (inactive)

**Q.** For `O=C(O)C1Nc2c(O)cc(Cl)c([N+](=O)[O-])c2C2C=CCC12` (stereo unspecified), which activity change, negative = cytotoxicity is on record?
**A.** -4.48% (inactive)

**Q.** For `CSc1ccc(/C=N/Nc2cccc(C(=O)O)c2)cc1`, which activity change, negative = cytotoxicity is on record?
**A.** -3.96% (inactive)

**Q.** For `CC1=NN(c2cccc(C(=O)O)c2)C(=O)/C1=C\C=C\c1ccco1`, which activity change, negative = cytotoxicity is on record?
**A.** -14.3% (inactive)

**Q.** Which activity change, negative = cytotoxicity does the source give for `Nc1c(/C=C2\C=CC(=O)C(O)=C2)c(=O)nc2sc(CC(=O)N3CCCCC3)nn12` here?
**A.** -8.24% (inactive)

**Q.** Which activity change, negative = cytotoxicity does the source give for `CCC(=O)Oc1ccc2c(c1)O/C(=C\c1ccco1)C2=O` here?
**A.** -1.46% (inactive)

**Q.** With `O=C1CCCC(O)=C1N=Nc1ccc(C(=O)O)cc1` as the compound, how does the activity change, negative = cytotoxicity read?
**A.** -7.5% (inactive)

**Q.** With `Nc1c(C(=O)Nc2ccccc2F)sc2nc(Cc3ccccc3)cc(C(F)(F)F)c12` as the compound, how does the activity change, negative = cytotoxicity read?
**A.** 0.381% (inactive)

Tested on: HeLa viability, CellTiter-Glo ATP luminescence, 24 h
Experiment: as above
Settings: not given
Outline: as §1

**Q.** With `O=C(O)CCNc1ccc(NCCC(=O)O)c2c1C(=O)c1ccccc1C2=O` as the compound, how does the AC50 read?
**A.** 36.1 µM

**Q.** With `O=c1c(O)cccc2cc(O)c(O)c(O)c12` as the compound, how does the AC50 read?
**A.** 16.1 µM

— PubChem BioAssay AID588365 (Broad Institute, 2011)
